Data set [1] relates to Cell line. Nature of the data set: Ability (9 umol/kg) tested for inhibition of BxPC-3 human pancreatic tumor growth (n=8). Format: functional. The method in brief:
(§1)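 BxPC-3 human pancreatic tumour cells (5 × 10⁶) implanted subcutaneously in SCID mice. At 80–160 mm³, tumours randomised into groups. Dosing on days 1, 7, 15, 22, 26, 29 and 33, with an equal-volume vehicle control group. Tumour volume measured by Vernier calipers, followed up to 50 days. % growth = 100 × (Vt/V0), where V0 is the volume on the first treatment day.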

Data set [2] has as its system Cell line. In words: Ability (18 umol/kg) tested for inhibition of BxPC-3 human pancreatic tumor growth (n=8). Type of data set: functional. In short, it runs like this: as §1
For data set [3], the system named is Cell line. Nature of the data set: Ability (36 umol/kg) tested for inhibition of BxPC-3 human pancreatic tumor growth (n=8). Type of data set: functional. The method in brief: as §1
Data set [4] in a line: Ability (18 umol/kg) tested on mortality of non-diseased CD2F1 mice at day 8 (n=8). As to conditions: CD2F1, mouse, in vivo. Type of data set: ADME. The method in brief: (§2)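 Multiple-dose toxicity in non-diseased CD2F1 mice. Five or six daily doses given (schedule days 1–5 or 1–6). Mortality recorded, reported as % mortality at day 8.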
Data set [5] is described as follows: Ability (27 umol/kg) tested on mortality of non-diseased CD2F1 mice at day 8 (n=8). Format: ADME. As to conditions: CD2F1, mouse, in vivo. The method in brief:
as §2

Data set [6] can be described thus: Ability (36 umol/kg) tested on mortality of non-diseased CD2F1 mice at day 8 (n=8). Type of data set: ADME. The settings on record: CD2F1, mouse, in vivo. In short, it runs like this: as §2

Growth and mortality data for two compounds are collected here from ChEMBL document CHEMBL1139556, “Synthesis and biological evaluation of gemcitabine-lipid conjugate (NEO6002)” (Bioorg Med Chem Lett, 2005).

By mortality is commonly meant the share of the test organisms that died. A lower mortality goes with more survivors.

In the case of `CCCCCCOCC(COP(=O)(OC)OCC(COP(=O)(OC)OCC(COCCCCCC)OCCCCCC)OC(=O)CCC(=O)OC[C@H]1O[C@@H](n2ccc(N)nc2=O)C(F)(F)[C@@H]1O)OCCCCCC` (stereo partly drawn), the results for the Growth in data set [1], in data set [2] and in data set [3] were 1387%, 1393% and 1022%, respectively.

Consider `Nc1ccn([C@@H]2O[C@H](CO)[C@@H](O)C2(F)F)c(=O)n1` [GEMCITABINE], for which the figures for the mortality at 8 day in data set [4], in data set [5] and in data set [6] were 0%, 100% and 100%, respectively. The Growth in data set [1] came to 1942%; in data set [2], 2007%.
